Test results as given in ChEMBL document CHEMBL2331388, “Flavone tetraglycosides and benzyl alcohol glycosides from the Mongolian medicinal plant Dracocephalum ruyschiana” (J Nat Prod, 2013).

System: Radical scavenging activity
Assay: Antioxidant activity assessed as DPPH radical scavenging activity after 30 mins by microplate reader
Format: functional
Summary of the method: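 Modified Mensor method. Sample in absolute MeOH at several concentrations mixed 1:1 with 0.06 mM DPPH in MeOH (100 μL each). Absorbance read at 510 nm at exactly 30 min, then percent inhibition calculated. IC50 taken as the concentration scavenging 50% of DPPH radicals. Triplicate runs. Rutin and Trolox used as reference standards.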

Compound | IC50 [µg/mL] | IC50 (read-out: IC50) [µM]
C[C@@H]1O[C@@H](OC[C@H]2O[C@@H](OCc3ccccc3)[C@H](O)[C@@H](O)[C@@H]2O)[C@H](OC(=O)/C=C/c2ccc(O)cc2)[C@H](O)[C@H]1O | > 200 | 
COc1ccc(-c2cc(=O)c3c(O)cc(O[C@@H]4O[C@H](CO[C@@H]5O[C@@H](C)[C@H](O)[C@@H](O)[C@H]5O)[C@@H](O)[C@H](O)[C@H]4O[C@@H]4O[C@H](CO)[C@@H](O)[C@H](O)[C@H]4O[C@@H]4O[C@H](CO)[C@@H](O)[C@H](O)[C@H]4O)cc3o2)cc1 | > 200 | 
O=Cc1ccc(O)cc1 [4-HYDROXYBENZALDEHYDE] | > 200 | 
COc1ccc(-c2cc(=O)c3c(O)cc(O[C@@H]4O[C@H](CO[C@@H]5O[C@@H](C)[C@H](O)[C@@H](O)[C@H]5O)[C@@H](O)[C@H](O)[C@H]4O[C@@H]4O[C@H](CO)[C@@H](O)[C@H](OC(C)=O)[C@H]4O[C@@H]4O[C@H](CO)[C@@H](O)[C@H](O)[C@H]4O)cc3o2)cc1 | > 200 | 
Cc1c(C)c2c(c(C)c1O)CCC(C)(C(=O)O)O2 (stereo unspecified) [TROLOX] |  | 25.9
COc1cc(/C=C/C(=O)O)ccc1O [FERULATE] |  | 62.4
O=C(/C=C/c1ccc(O)cc1)O[C@@H]1C[C@](O)(C(=O)O)C[C@@H](OC(=O)/C=C/c2ccc(O)c(O)c2)[C@H]1O |  | 57.4
O=C(/C=C/c1ccc(O)c(O)c1)O[C@@H]1C[C@](O)(C(=O)O)C[C@@H](OC(=O)/C=C/c2ccc(O)c(O)c2)[C@H]1O |  | 32.4
C[C@@H]1O[C@@H](OC[C@H]2O[C@@H](OCc3ccccc3)[C@H](O)[C@@H](O)[C@@H]2O)[C@H](OC(=O)/C=C\c2ccc(O)cc2)[C@H](O)[C@H]1O | > 200 | 
COC(=O)/C=C/c1ccc(O)cc1 [METHYL P-HYDROXYCINNAMATE] | > 200 | 
O=C(O)[C@H]1O[C@@H](Oc2c(-c3ccc(O)c(O)c3)oc3cc(O)cc(O)c3c2=O)[C@H](O)[C@@H](O)[C@@H]1O [QUERCETIN GLUCURONIDE] |  | 37.2
COc1ccc(-c2cc(=O)c3c(O)cc(O[C@@H]4O[C@H](CO[C@@H]5O[C@@H](C)[C@H](O)[C@@H](O)[C@H]5O)[C@@H](O)[C@H](O)[C@H]4O[C@@H]4O[C@H](COC(C)=O)[C@@H](O)[C@H](O)[C@H]4O[C@@H]4O[C@H](CO)[C@@H](O)[C@H](O)[C@H]4O)cc3o2)cc1O | > 200 | 
O=C(O)/C=C\c1ccc(O)cc1 | > 200 | 
C[C@@H]1O[C@@H](OC[C@H]2O[C@@H](Oc3c(-c4ccc(O)c(O)c4)oc4cc(O)cc(O)c4c3=O)[C@H](O)[C@@H](O)[C@@H]2O)[C@H](O)[C@H](O)[C@H]1O [RUTIN] |  | 38.7
COc1ccc(-c2cc(=O)c3c(O)cc(O[C@@H]4O[C@H](CO[C@@H]5O[C@@H](C)[C@H](O)[C@@H](O)[C@H]5O)[C@@H](O)[C@H](O)[C@H]4O[C@@H]4O[C@H](CO)[C@@H](O)[C@H](O)[C@H]4O[C@@H]4O[C@H](CO)[C@@H](O)[C@H](O)[C@H]4O)cc3o2)cc1O | > 200 | 
COc1ccc(-c2cc(=O)c3c(O)cc(O[C@@H]4O[C@H](CO[C@@H]5O[C@@H](C)[C@H](O)[C@@H](O)[C@H]5O)[C@@H](O)[C@H](O)[C@H]4O[C@@H]4O[C@H](COC(C)=O)[C@@H](O)[C@H](O)[C@H]4O[C@@H]4O[C@H](CO)[C@@H](O)[C@H](O)[C@H]4O)cc3o2)cc1 | > 200 | 
Oc1ccc(Cc2ccc(O)cc2)cc1 | > 200 | 
C[C@@H]1O[C@@H](OC[C@H]2O[C@@H](OCc3ccccc3)[C@H](O)[C@@H](O)[C@@H]2O)[C@H](O)[C@H](O)[C@H]1OC(=O)/C=C/c1ccc(O)cc1 | > 200 | 
CC(=O)OC[C@H]1O[C@@H](O[C@H]2[C@H](Oc3cc(O)c4c(=O)cc(-c5ccc(O)cc5)oc4c3)O[C@H](CO[C@@H]3O[C@@H](C)[C@H](O)[C@@H](O)[C@H]3O)[C@@H](O)[C@@H]2O)[C@H](O[C@@H]2O[C@H](CO)[C@@H](O)[C@H](O)[C@H]2O)[C@@H](O)[C@@H]1O | > 200 | 
O=C(/C=C/c1ccc(O)c(O)c1)O[C@@H]1[C@H](O)C[C@@](O)(C(=O)O)C[C@H]1OC(=O)/C=C/c1ccc(O)c(O)c1 |  | 28.9
O=C(/C=C/c1ccc(O)c(O)c1)O[C@@H]1C[C@](O)(C(=O)O)C[C@@H](O)[C@H]1O [CHLOROGENIC ACID] |  | 45.5
O=C(O)/C=C/c1ccc(O)cc1 [COUMARIC ACID] | > 200 | 

Results, then the compound that gave them:

IC50 [µg/mL] | IC50 (read-out: IC50) [µM] | Compound
> 200 |  | C[C@@H]1O[C@@H](OC[C@H]2O[C@@H](Oc3ccc(COC(=O)c4ccccc4)cc3)[C@H](O)[C@@H](O)[C@@H]2O)[C@H](O)[C@H](O)[C@H]1O
 | 284 | COc1cc([C@H]2Oc3c(OC)cc(CCCO)cc3[C@@H]2CO[C@@H]2O[C@H](CO)[C@@H](O)[C@H](O)[C@H]2O)ccc1O
> 200 |  | O=c1c(O[C@@H]2O[C@H](CO)[C@@H](O)[C@H](O)[C@H]2O)c(-c2ccc(O)cc2)oc2cc(O)cc(O)c12 [ASTRAGALIN]
 | 223 | OC[C@H]1O[C@@H](OCc2ccccc2)[C@H](O)[C@@H](O)[C@@H]1O
> 200 |  | COc1cc([C@H]2Oc3c(OC)cc(CCCO)cc3[C@@H]2CO)ccc1O[C@@H]1O[C@H](CO)[C@@H](O)[C@H](O)[C@H]1O
 | 328 | C=CCc1ccc(O[C@@H]2O[C@H](CO)[C@@H](O)[C@H](O)[C@H]2O)c(OC)c1 [CITRUSIN C]
> 200 |  | C[C@@H]1O[C@@H](OC[C@H]2O[C@@H](OCc3ccccc3)[C@H](O)[C@@H](O)[C@@H]2O)[C@H](O)[C@H](O)[C@H]1O [HYDRANGEIFOLIN I]
 | 60.6 | O=c1c(O[C@@H]2O[C@H](CO)[C@@H](O)[C@H](O)[C@H]2O)c(-c2ccc(O)c(O)c2)oc2cc(O)cc(O)c12 [ISOQUERCETIN]
> 200 |  | CC(O)(CC(=O)O)CC(=O)OCc1ccc(O[C@@H]2O[C@H](CO)[C@@H](O)[C@H](O)[C@H]2O)cc1 (stereo partly specified)
